Assay results pooled from the literature.
Target: Receptor tyrosine-protein kinase erbB-3 (ERBB3, Homo sapiens, UniProt P21860)

| Compound | assay | conditions | remaining binding |
| --- | --- | --- | --- |
| N[C@H]1CCN(c2nccc(-c3cnn4ncccc34)n2)C1 | binding | 1 µM | 97% |
| COc1cnc(Nc2cccc(S(N)(=O)=O)c2)nc1N1CCN(c2ccccc2)CC1 | binding, competition with immobilised ligand | 1 µM | 88% |
| c1cnn2ncc(-c3ccnc(N4CCC45COC5)n3)c2c1 | binding | 1 µM | 86% |
| O=C(c1ccc(Nc2ncc(Cl)c(-c3cc4ccccc4s3)n2)cc1)N1CCC(N2CCCC2)CC1 | binding, competition with immobilised ligand | 1 µM | 81% |
| C[C@@H](c1ccc(-n2cnc3c(N)ncnc32)cc1)N1CCc2nn(C)c(Cc3ccccc3)c2C1=O | binding, competition with immobilised ligand | 0.1 µM | 55% |
| O=C(NCCCN1CCOCC1)c1ccc(Nc2nccc(-c3cc4ccccc4s3)n2)cc1 | binding, competition with immobilised ligand | 1 µM | 86% |
| Nc1ncc2c(n1)-c1c([nH]c3ccc(C#CC4CC4)cc13)CCCC2 | binding, competition with immobilised ligand | 1 µM | 100% |
| C[C@H](c1ccc(F)cc1)N(Cc1cccc(C(=O)O)c1)C(=O)c1cnc2ccccc2c1 | cell-free assay, competition with immobilised ligand | 1 µM | 68% |
| C[C@@H]1CCN(c2nccc(-c3cnn4ncccc34)n2)C1 | binding | 1 µM | 100% |
| CCOC(=O)c1cc2cc(-c3cc(C(=O)NCc4ccc(C(=O)O)cc4)nn3C)ccc2[nH]1 | cell-free assay, competition with immobilised ligand | 0.1 µM | 81% |
| F[C@@H]1CCN(c2nccc(-c3cnn4ncccc34)n2)C1 | binding | 1 µM | 100% |
| COc1ccc2c(c1)O[C@H](c1ccc(OC)c(OC)c1)C[C@@H]2NC(=O)C1(c2ccc3c(c2)OC(F)(F)O3)CC1 | cell-free assay, competition with immobilised ligand | 1 µM | 92% |
| C=CC(=O)N1CCC(C(=O)NCC(=O)N2CCN(c3nc(-c4cnc(N)nc4C(F)F)nc(N4CCOCC4)n3)CC2)CC1 | binding, competition with immobilised ligand | 1 µM | 84% |
| CN(CCCC(F)(F)F)c1nccc(-c2cnn3ncccc23)n1 | binding | 1 µM | 100% |
| Cc1cnc(Nc2ccc(C(=O)N3CCC(N4CCCC4)CC3)cc2)nc1-c1cc2ccccc2s1 | binding, competition with immobilised ligand | 1 µM | 89% |
| CCCOc1ccc([C@H]2[C@H](C(=O)O)[C@@H](c3ccc4c(c3)OCO4)CN2CC(=O)Nc2c(CC)cccc2CC)cc1 | cell-free assay, competition with immobilised ligand | 1 µM | 78% |
| CN(C)c1ncc(F)c(-c2cnn3ncccc23)n1 | binding | 1 µM | 100% |
| FC(F)(F)Oc1cccc(-c2cnc3ccc(-c4ccncc4)nn23)c1 | cell-free assay, competition with immobilised ligand | 5 µM | 19% |
| CC(C)(O)c1cncc(-c2nc3ccc(F)cc3n2C2CC2)c1 | cell-free assay, competition with immobilised ligand | 1 µM | 80% |
| O=C(NCC1CCOCC1)c1n[nH]cc1NC(=O)c1c(F)cccc1F | binding, competition with immobilised ligand | 1 µM | 73% |
| CC(=O)N1CCC(c2ccc(C(=O)NC(=N)N)cc2C(F)(F)F)CC1 | cell-free assay, competition with immobilised ligand | 1 µM | 98% |
| COc1cnc(Nc2cccc(S(N)(=O)=O)c2)nc1N1CCN(c2ccccc2)C(=O)C1 | binding, competition with immobilised ligand | 1 µM | 98% |
